{
  "source": "ChEMBL document CHEMBL1155028",
  "about": "“Synthesis and pharmacological investigation of novel 2-aminothiazole-privileged aporphines” (Bioorg Med Chem, 2008)",
  "format_in_all_cases": "cell-based",
  "key": {"[1]": {"molecular_target": "T1, 5-hydroxytryptamine receptor 1A (Rattus norvegicus) (UniProt P19327)", "T1 sequence (whole entry)": "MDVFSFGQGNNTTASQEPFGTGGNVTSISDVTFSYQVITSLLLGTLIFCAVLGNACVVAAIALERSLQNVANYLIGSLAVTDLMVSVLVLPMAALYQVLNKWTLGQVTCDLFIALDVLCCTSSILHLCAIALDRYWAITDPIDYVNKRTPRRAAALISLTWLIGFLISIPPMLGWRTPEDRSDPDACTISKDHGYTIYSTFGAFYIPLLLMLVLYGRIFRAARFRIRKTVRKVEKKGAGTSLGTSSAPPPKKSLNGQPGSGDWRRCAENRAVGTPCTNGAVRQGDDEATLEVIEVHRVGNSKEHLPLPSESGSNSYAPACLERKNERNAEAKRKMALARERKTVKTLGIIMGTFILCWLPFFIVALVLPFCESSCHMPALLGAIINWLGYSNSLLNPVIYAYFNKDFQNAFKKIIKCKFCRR", "test": "Displacement of [3H]8-OH-DPAT from rat 5HT1A receptor expressed in CHO cells at 10 uM", "outline": "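Duplicate incubations ran 50 min at 30 °C in 50 mM Tris, 4 mM MgCl2, pH 7.4. Nonspecific binding was set with 10 µM WAY100635. Bound ligand was separated on GF/B filters, washed with cold Tris/EDTA buffer, and counted by liquid scintillation.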"}, "D(1A) dopamine receptor": {"molecular_target": "D(1A) dopamine receptor (Homo sapiens, UniProt P21728)", "sequence (P21728 whole entry)": "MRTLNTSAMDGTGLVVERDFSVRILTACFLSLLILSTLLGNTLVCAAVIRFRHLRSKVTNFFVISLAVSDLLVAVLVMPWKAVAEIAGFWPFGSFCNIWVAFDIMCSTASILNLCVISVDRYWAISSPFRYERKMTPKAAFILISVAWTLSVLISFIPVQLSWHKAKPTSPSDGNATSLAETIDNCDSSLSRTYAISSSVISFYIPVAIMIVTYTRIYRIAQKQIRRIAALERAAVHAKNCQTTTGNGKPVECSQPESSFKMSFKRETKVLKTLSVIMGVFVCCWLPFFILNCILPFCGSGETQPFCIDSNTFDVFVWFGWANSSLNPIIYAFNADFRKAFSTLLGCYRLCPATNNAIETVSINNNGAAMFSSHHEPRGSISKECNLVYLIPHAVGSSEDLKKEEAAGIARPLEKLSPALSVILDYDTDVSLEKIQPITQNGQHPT", "test": "Displacement of [3H]SCH-23390 from human dopamine D1 receptor expressed in HEK293 cells"}, "[2]": {"molecular_target": "T2, 5-hydroxytryptamine receptor 1A (Rattus norvegicus, UniProt P19327)", "T2 sequence (P19327 whole entry)": "T1 sequence (whole entry)", "test": "Displacement of [3H]8-OH-DPAT from rat 5HT1A receptor expressed in CHO cells"}, "D(2) dopamine receptor": {"molecular_target": "D(2) dopamine receptor (Homo sapiens, UniProt P14416)", "sequence (P14416 whole entry)": "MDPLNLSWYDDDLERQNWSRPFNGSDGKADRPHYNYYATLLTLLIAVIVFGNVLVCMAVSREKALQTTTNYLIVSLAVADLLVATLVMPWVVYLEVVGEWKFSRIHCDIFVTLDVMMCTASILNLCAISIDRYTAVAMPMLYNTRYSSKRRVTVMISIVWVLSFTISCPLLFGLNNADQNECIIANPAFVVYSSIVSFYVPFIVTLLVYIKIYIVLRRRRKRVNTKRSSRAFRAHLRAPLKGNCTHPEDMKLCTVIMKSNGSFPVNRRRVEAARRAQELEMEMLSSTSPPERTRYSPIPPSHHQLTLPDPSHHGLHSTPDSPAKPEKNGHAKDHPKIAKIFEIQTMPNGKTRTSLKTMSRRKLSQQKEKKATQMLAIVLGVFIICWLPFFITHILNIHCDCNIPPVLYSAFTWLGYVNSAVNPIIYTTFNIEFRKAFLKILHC", "test": "Displacement of [3H]spiperone from human dopamine D2 receptor expressed in HEK293 cells"}},
  "data": [
    {"smiles": "COc1cc2c3c(c1)-c1c(ccc4sc(N)nc14)C[C@H]3N(C)CC2", "values": [
      {"measurement": "Activity", "setting": "[1]", "result": 48.1, "unit": "%"}
    ]},
    {"smiles": "CCCCC(=O)Oc1cccc2c1-c1cc(OC)cc3c1[C@@H](C2)N(C)CC3", "values": [
      {"measurement": "Ki", "setting": "D(1A) dopamine receptor", "result": 116, "unit": "nM"},
      {"measurement": "Activity", "setting": "[1]", "result": 100, "unit": "%"},
      {"measurement": "Ki", "setting": "[2]", "result": 151, "unit": "nM"}
    ]},
    {"smiles": "NCCc1c[nH]c2ccc(O)cc12", "values": [
      {"measurement": "Activity", "setting": "[1]", "result": 100, "unit": "%"}
    ]},
    {"smiles": "CN1CCc2cc(N)cc3c2[C@H]1Cc1cccc(N)c1-3", "values": [
      {"measurement": "Ki", "setting": "D(1A) dopamine receptor", "result": 2920, "unit": "nM"},
      {"measurement": "Activity", "setting": "[1]", "result": 48.1, "unit": "%"},
      {"measurement": "Ki", "setting": "[2]", "result": 2300, "unit": "nM"}
    ]},
    {"smiles": "COc1cc2c3c(c1)-c1c(N)cccc1C[C@H]3N(C)CC2", "values": [
      {"measurement": "Ki", "setting": "D(1A) dopamine receptor", "result": 78, "unit": "nM"},
      {"measurement": "Activity", "setting": "[1]", "result": 94, "unit": "%"},
      {"measurement": "Ki", "setting": "[2]", "result": 640, "unit": "nM"}
    ]},
    {"smiles": "CN1CCc2c3c(cc4nc(N)sc24)-c2c(ccc(O)c2O)C[C@H]31", "values": [
      {"measurement": "Ki", "setting": "D(1A) dopamine receptor", "result": 2520, "unit": "nM"},
      {"measurement": "Ki", "setting": "D(2) dopamine receptor", "result": 328, "unit": "nM"}
    ]}
  ]
}
